What was measured:
Aromatase [1] = biological target: T1, Aromatase (Homo sapiens, UniProt P11511); experiment: Inhibition of human aromatase at 36 uM
T1 sequence (P11511 whole entry): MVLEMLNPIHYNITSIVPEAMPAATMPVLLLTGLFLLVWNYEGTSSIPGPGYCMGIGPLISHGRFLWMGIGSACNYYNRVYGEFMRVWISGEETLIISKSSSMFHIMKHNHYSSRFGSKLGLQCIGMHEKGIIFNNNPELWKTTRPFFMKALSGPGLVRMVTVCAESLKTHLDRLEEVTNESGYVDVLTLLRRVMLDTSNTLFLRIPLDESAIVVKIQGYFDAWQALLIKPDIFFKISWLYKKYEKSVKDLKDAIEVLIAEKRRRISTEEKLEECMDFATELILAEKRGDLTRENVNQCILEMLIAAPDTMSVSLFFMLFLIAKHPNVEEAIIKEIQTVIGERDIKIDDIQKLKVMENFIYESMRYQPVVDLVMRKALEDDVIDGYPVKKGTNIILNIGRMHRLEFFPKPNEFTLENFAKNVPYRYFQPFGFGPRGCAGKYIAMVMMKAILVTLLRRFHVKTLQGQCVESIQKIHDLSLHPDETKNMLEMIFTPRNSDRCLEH
Procedure, shortened: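 Aromatase source: microsomal fraction of fresh human term placenta. Substrate: [1β,2β-³H]testosterone, 500 nM. Read-out: tritiated water released on aromatization (³H₂O method). Values are means of at least three experiments, with deviations within 5%.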

[2] = biological target: T2, CYP17 (steroid 17-alpha-hydroxylase/17,20 lyase) (Homo sapiens, UniProt P05093); experiment: (§1) Inhibition of human CYP17 expressed in Escherichia coli coexpressing NADPH reductase at 2 uM
T2 sequence (P05093 whole entry): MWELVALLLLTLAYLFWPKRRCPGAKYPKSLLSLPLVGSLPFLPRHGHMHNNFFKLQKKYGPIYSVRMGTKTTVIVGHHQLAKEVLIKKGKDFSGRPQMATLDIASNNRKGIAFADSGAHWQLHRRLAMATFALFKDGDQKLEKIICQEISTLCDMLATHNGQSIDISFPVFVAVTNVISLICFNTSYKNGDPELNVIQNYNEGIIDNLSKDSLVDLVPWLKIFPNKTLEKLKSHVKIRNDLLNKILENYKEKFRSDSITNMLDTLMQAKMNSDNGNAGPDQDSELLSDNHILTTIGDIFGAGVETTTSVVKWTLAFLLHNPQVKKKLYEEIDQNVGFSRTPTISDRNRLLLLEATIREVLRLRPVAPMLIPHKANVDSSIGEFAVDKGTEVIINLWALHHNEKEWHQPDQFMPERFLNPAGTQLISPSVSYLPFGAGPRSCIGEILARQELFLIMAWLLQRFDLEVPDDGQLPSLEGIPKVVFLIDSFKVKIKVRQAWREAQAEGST
Procedure, shortened: (§2)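 Enzyme: 50,000g sediment from homogenized, fractionally centrifuged E. coli coexpressing human CYP17 and NADPH-P450 reductase. Substrate: progesterone, 25 µM. Values are means of at least three experiments, with deviations within 5%.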

Aromatase [3] = biological target: T1, Aromatase; experiment: Inhibition of human aromatase
[4] = biological target: T3, Steroid 17-alpha-hydroxylase/17,20 lyase (Homo sapiens, UniProt P05093); experiment: as §1; conditions: 2 µM; procedure, shortened: as §2
T3 sequence (P05093 whole entry): T2 sequence (P05093 whole entry)

| Compound | inhibition at 36 µM (Aromatase [1]) | inhibition at 2 µM [2] | IC50 (Aromatase [3]) | Activity [4] |
| --- | --- | --- | --- | --- |
| CC(C)(C)c1ccc(CN(Cc2ccc(Cl)cc2Cl)n2cnnc2)cc1 | 3.3% | 4% | – | – |
| c1ccc(CN(Cc2cccc3ccsc23)n2ccnc2)cc1 | – | 5.25% | 9960 nM | – |
| Clc1ccc(CN(CC/C=C/c2ccccc2)n2cncn2)c(Cl)c1 | – | 21.1% | 17100 nM | – |
| CC(C)(C)c1ccc(CN(CC/C=C/c2ccccc2)n2cncn2)cc1 | – | 12.4% | 5060 nM | – |
| CC(C)(C)c1ccc(CN(Cc2cccc3ccccc23)n2ccnc2)cc1 | – | 13% | 4590 nM | – |
| Clc1ccc(CN(Cc2cccc3ccccc23)n2ccnc2)c(Cl)c1 | – | 11.3% | 4000 nM | – |
| CC(C)(C)c1ccc(CN(Cc2ccc(-c3ccccc3)cc2)n2cncn2)cc1 | 19.8% | 6.03% | – | – |
| C(=C\c1ccccc1)/CCN(Cc1cccc2ccccc12)n1cnnc1 | 14.8% | 6.1% | – | – |
| C(=C\c1ccccc1)/CCN(Cc1ccc(-c2ccccc2)cc1)n1cnnc1 | 5.9% | 16.1% | – | – |
| Cc1ccc(CN(Cc2ccc(-c3ccccc3)cc2)n2ccnc2)cc1 | – | 29.1% | 2200 nM | – |
| Clc1ccc(CN(Cc2cccc3ccccc23)n2cncn2)c(Cl)c1 | 24.9% | – | – | Not Active |
| C(=C\c1ccccc1)/CCN(Cc1ccc(-c2ccccc2)cc1)n1cncn1 | 31.4% | 12.4% | – | – |
| Clc1ccc(CN(Cc2ccc(-c3ccccc3)cc2)n2ccnc2)c(Cl)c1 | – | 25.8% | 3650 nM | – |
| CC(C)(C)c1ccc(CN(Cc2ccc(-c3ccccc3)cc2)n2cnnc2)cc1 | 8.8% | 15.9% | – | – |
| Clc1ccc(CN(Cc2ccc(-c3ccccc3)cc2)n2cnnc2)c(Cl)c1 | – | 13.1% | – | – |
| COc1ccc(CC(Cc2ccc(-c3ccccc3)cc2)n2ccnc2)cc1 (stereo unspecified) | – | 38.8% | 1680 nM | – |
| Cc1ccccc1CN(Cc1ccc(-c2ccccc2)cc1)n1ccnc1 | – | 20.6% | 2960 nM | – |
| C(=C\c1ccccc1)/CCN(Cc1cccc2ccccc12)n1cncn1 | – | 15.5% | 13000 nM | – |
| CC(C)(C)c1ccc(CN(Cc2cccc3ccccc23)n2cnnc2)cc1 | – | 22.4% | – | – |
| Clc1ccc(CN(CC/C=C/c2ccccc2)n2cnnc2)c(Cl)c1 | 10.6% | – | – | Not Active |
| CC(C)(C)c1ccc(CN(CC/C=C/c2ccccc2)n2cnnc2)cc1 | 38.3% | 19.9% | – | – |
| CC(C)(C)c1ccc(CN(Cc2ccc(Cl)cc2Cl)n2cncn2)cc1 | 36% | 3.33% | – | – |
| Clc1ccc(CN(Cc2cccc3ccsc23)n2ccnc2)c(Cl)c1 | – | 4.07% | 2490 nM | – |
| CC(C)(C)c1ccc(CN(Cc2ccc(-c3ccccc3)cc2)n2ccnc2)cc1 | – | – | 2160 nM | Not Active |
| CC(C)(C)c1ccc(CN(Cc2cccs2)n2cncn2)cc1 | – | – | 9230 nM | Not Active |
| CC(C)(C)c1ccc(CN(Cc2cccc3ccccc23)n2cncn2)cc1 | 14.6% | 3.13% | – | – |
| Clc1ccc(CN(Cc2cccc3ccccc23)n2cnnc2)c(Cl)c1 | 8.8% | 4.43% | – | – |
| CC(C)(C)c1ccc(CN(Cc2cccs2)n2cnnc2)cc1 | 30.7% | – | – | Not Active |
| Clc1ccc(CN(Cc2ccc(-c3ccccc3)cc2)n2cncn2)c(Cl)c1 | 27.6% | 9.2% | – | – |

Results, then the compound that gave them:

| inhibition at 36 µM (Aromatase [1]) | inhibition at 2 µM [2] | IC50 (Aromatase [3]) | Activity [4] | Compound |
| --- | --- | --- | --- | --- |
| – | 25.7% | 1070 nM | – | Clc1ccc(CC(Cc2ccc(-c3ccccc3)cc2)n2ccnc2)s1 (stereo unspecified) |
| – | 7.3% | 1060 nM | – | Clc1ccc(CN(Cc2ccccc2)n2ccnc2)s1 |
| – | 23.6% | 1040 nM | – | Clc1ccc(CN(Cc2ccc(-c3ccccc3)cc2)n2ccnc2)s1 |
| – | 25% | 1040 nM | – | Cc1ccccc1CC(Cc1ccc(-c2ccccc2)cc1)n1ccnc1 (stereo unspecified) |
| – | 22.6% | 1090 nM | – | Clc1ccccc1CC(Cc1ccc(-c2ccccc2)cc1)n1ccnc1 (stereo unspecified) |
| – | – | 1370 nM | Not Active | Fc1ccccc1CC(Cc1ccc(-c2ccccc2)cc1)n1ccnc1 (stereo unspecified) |
| – | 18.2% | 1240 nM | – | Clc1ccc(CC(Cc2ccc(-c3ccccc3)cc2)n2ccnc2)c(Cl)c1 (stereo unspecified) |
| – | 17.7% | 260 nM | – | Fc1ccc(CC(Cc2ccc(-c3ccccc3)cc2)n2ccnc2)c(F)c1 (stereo unspecified) |
| – | – | 460 nM | Not Active | Fc1ccccc1CN(Cc1ccc(-c2ccccc2)cc1)n1ccnc1 |
| – | – | 1200 nM | Not Active | c1ccc(CN(Cc2ccc(-c3ccccc3)cc2)n2ccnc2)cc1 |
| – | 13.6% | 1180 nM | – | Clc1ccc(CN(Cc2ccc(-c3ccccc3)cc2)n2ccnc2)cc1 |
| – | – | 1000 nM | Not Active | CC(C)(C)c1ccc(CC(Cc2ccc(-c3ccccc3)cc2)n2ccnc2)cc1 (stereo unspecified) |
| – | 13.9% | 190 nM | – | Fc1ccc(CN(Cc2ccc(-c3ccccc3)cc2)n2ccnc2)cc1 |
| – | 42.9% | 1510 nM | – | COc1ccccc1CN(Cc1ccc(-c2ccccc2)cc1)n1ccnc1 |
| – | 21.7% | 1530 nM | – | COc1ccc(CN(Cc2ccc(-c3ccccc3)cc2)n2ccnc2)cc1 |
| – | 17.1% | 950 nM | – | c1ccc(CC(Cc2ccc(-c3ccccc3)cc2)n2ccnc2)cc1 (stereo unspecified) |
| – | – | 350 nM | Not Active | Fc1ccc(CN(Cc2ccc(-c3ccccc3)cc2)n2ccnc2)c(F)c1 |
| – | 43.3% | 1520 nM | – | CC(C)(C)c1ccc(CN(Cc2ccc(Cl)cc2Cl)n2ccnc2)cc1 |
| – | 56.2% | 320 nM | – | Clc1ccc(CN(Cc2ccc(Cl)s2)n2ccnc2)c(Cl)c1 |
| – | 7.97% | 870 nM | – | Clc1ccc(CC(Cc2ccccc2)n2ccnc2)s1 (stereo unspecified) |
| – | 29.4% | 300 nM | – | Clc1ccccc1CN(Cc1ccc(-c2ccccc2)cc1)n1ccnc1 |
| – | 30.2% | 510 nM | – | COc1ccccc1CC(Cc1ccc(-c2ccccc2)cc1)n1ccnc1 (stereo unspecified) |
| – | 32.8% | 1320 nM | – | Cc1ccc(CC(Cc2ccc(-c3ccccc3)cc2)n2ccnc2)cc1 (stereo unspecified) |
| – | 15.8% | 110 nM | – | Fc1ccc(CC(Cc2ccc(-c3ccccc3)cc2)n2ccnc2)cc1 (stereo unspecified) |
| – | 10.7% | 580 nM | – | CC(C)(C)c1ccc(CN(Cc2cccs2)n2ccnc2)cc1 |

— ChEMBL document CHEMBL1144209, “CYP19 (aromatase): exploring the scaffold flexibility for novel selective inhibitors” (Bioorg Med Chem, 2008)
